# Experimental data reported in ChEMBL document CHEMBL1128175, “Pyrrolo[2,1-c][1,4]benzothiazines: synthesis, structure-activity relationships, molecular modeling studies, and cardiovascular activity” (J Med Chem, 1995).
# What was measured:
# [1] = target: T1, Voltage-gated L-type calcium channel (Rattus norvegicus, UniProt P22002+Q02485+P27732); assay: Calcium antagonistic activity by measuring [3H]nitrendipine displacement at calcium channel in rat cortex homogenate; format: functional, tissue-based
# Procedure, shortened: (§1)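 Cerebral cortex from male Sprague-Dawley rats, homogenized in 50 mM Na-Hepes pH 7.4 and washed five times by centrifugation at 48000g. Bound ligand collected by rapid filtration and counted. IC50 by log-probit analysis, converted to Ki by the Prusoff method. At least three experiments in triplicate.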
# [2] = target: T1, Voltage-gated L-type calcium channel; assay: Inhibition of [3H]nitrendipine binding at L-type [Ca2+] channel in rat cortex homogenate by 50%.; procedure, shortened: as §1
# Cavia porcellus [3] = organism: Cavia porcellus; assay: Tested for the calcium antagonistic activity on K+-depolarized guinea pig aortic strips at 5*10e-5 M.; format: functional, Aorta
# Procedure, shortened: (§2)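 Guinea pig aortic strips held at 1 g resting force and equilibrated 1 h in PSS. Contracted with 80 mM KCl (K+ replacing Na+). At plateau (about 30 min), compounds in DMSO were added cumulatively at 0.1-500 µM. Relaxation of isometric force measured.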
# Cavia porcellus [4] = organism: Cavia porcellus; assay: Inotropic negative potency on stimulated guinea pig left atrium; format: functional; settings: Cardiac atrium, read-out: ED50 (the source's name)
# Procedure, shortened: (§3)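 Guinea pig left atria driven at 1 Hz with 0.6-0.8 ms pulses at […], in oxygenated Tyrode at 35 °C, pH 7.4. Isometric force recorded. Cumulative compound additions of 0.1-100 µM from DMSO stock (bath DMSO ≤0.3%), each after steady state. Potency from log concentration-response curves by probit analysis, n = 6-8.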
# Cavia porcellus [5] = organism: Cavia porcellus; assay: The compound was tested for the negative chronotropic activity on isolated guinea pig spontaneously beating right atrium at 10e-4 M.; format: functional, Cardiac atrium
# Procedure, shortened: (§4)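 Spontaneously beating right atria from guinea pigs (300-400 g) in oxygenated Tyrode (95% O2-5% CO2), 35 °C, pH 7.4, recorded isometrically. Compounds from DMSO diluted in PSS (DMSO ≤0.3%), added cumulatively at 0.1-100 µM once steady state was reached.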
# Cavia porcellus [6] = organism: Cavia porcellus; assay: Inotropic negative potency on spontaneously beating right atrium of guinea pig; format: functional, Cardiac atrium; procedure, shortened: as §4
# Cavia porcellus [7] = organism: Cavia porcellus; assay: The compound was tested for the negative inotropic activity on isolated guinea pig left atrium at 5*10e-5 M; format: functional, Cardiac atrium; procedure, shortened: as §3
# [8] = target: T2, Voltage-dependent L-type calcium channel subunit alpha-1C (Rattus norvegicus, UniProt P22002); assay: Calcium antagonistic activity by measuring [3H]nitrendipine displacement from rat heart L-type [Ca2+] channel; format: functional
# T2 sequence (P22002 whole entry, the tested form may be a part): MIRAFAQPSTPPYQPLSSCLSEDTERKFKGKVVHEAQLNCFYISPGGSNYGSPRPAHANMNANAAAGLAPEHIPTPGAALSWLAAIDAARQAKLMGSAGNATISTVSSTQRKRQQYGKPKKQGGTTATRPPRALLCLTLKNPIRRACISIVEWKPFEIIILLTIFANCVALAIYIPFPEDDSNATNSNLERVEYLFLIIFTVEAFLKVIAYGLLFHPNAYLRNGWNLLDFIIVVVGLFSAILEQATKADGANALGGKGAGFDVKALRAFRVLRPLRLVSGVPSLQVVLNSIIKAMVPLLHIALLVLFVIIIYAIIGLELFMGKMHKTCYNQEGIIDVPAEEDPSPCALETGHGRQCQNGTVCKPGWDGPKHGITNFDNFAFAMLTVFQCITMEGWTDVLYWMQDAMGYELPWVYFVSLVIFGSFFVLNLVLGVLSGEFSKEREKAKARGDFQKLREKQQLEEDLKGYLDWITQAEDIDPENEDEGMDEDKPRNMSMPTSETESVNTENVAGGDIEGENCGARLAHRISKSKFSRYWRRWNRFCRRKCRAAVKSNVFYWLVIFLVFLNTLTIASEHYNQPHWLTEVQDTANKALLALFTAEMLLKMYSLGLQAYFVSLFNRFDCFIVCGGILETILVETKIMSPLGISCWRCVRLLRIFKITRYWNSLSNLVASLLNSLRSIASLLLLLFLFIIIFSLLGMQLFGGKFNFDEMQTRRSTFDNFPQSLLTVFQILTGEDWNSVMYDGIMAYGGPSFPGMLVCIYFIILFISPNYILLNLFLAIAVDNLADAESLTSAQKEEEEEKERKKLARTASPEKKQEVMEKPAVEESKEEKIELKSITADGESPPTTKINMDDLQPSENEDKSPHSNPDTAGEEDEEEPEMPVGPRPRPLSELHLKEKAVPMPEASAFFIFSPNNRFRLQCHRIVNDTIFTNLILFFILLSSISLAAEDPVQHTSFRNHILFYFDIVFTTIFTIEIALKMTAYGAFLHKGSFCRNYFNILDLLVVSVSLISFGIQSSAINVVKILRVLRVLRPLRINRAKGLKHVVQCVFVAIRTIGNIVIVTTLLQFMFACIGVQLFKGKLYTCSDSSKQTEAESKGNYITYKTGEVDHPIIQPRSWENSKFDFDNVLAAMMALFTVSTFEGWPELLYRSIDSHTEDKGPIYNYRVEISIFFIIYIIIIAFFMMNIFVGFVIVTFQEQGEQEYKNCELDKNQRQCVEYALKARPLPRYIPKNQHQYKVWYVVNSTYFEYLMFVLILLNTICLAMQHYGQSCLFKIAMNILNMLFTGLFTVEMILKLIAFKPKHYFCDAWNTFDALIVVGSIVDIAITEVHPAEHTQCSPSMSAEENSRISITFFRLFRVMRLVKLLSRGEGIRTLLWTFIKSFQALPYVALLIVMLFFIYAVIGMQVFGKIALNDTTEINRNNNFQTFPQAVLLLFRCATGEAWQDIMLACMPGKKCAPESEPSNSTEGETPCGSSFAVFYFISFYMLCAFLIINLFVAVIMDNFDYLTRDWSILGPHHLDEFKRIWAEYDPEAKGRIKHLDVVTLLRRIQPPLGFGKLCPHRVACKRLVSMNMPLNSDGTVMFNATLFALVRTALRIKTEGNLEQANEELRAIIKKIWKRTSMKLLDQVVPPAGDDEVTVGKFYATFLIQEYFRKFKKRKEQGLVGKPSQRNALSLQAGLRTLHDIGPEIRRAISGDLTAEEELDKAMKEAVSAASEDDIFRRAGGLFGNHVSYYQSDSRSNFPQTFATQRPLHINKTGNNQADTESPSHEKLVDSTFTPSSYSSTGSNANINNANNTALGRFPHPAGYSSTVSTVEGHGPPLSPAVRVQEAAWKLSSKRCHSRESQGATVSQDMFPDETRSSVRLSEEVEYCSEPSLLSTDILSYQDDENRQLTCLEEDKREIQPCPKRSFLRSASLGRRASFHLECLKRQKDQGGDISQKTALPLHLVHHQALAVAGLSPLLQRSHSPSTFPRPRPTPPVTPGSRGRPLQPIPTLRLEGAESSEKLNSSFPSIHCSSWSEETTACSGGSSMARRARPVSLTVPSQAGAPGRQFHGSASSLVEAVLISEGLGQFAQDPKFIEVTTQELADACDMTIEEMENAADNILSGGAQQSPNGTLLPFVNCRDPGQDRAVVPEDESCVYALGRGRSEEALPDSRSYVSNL
# Procedure, shortened: (§5)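 Rat hearts perfused through the aorta with ice-cold saline, homogenized in 50 mM Na-Hepes pH 7.4, filtered through cheesecloth and washed five times at 48000g. Incubated 90 min at 0 °C in the dark with [3H]nitrendipine. Six displacer concentrations used, separated by filtration. IC50 by log-probit analysis, converted to Ki by Cheng-Prusoff. At least three experiments in triplicate.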
# Cavia porcellus [9] = organism: Cavia porcellus; assay: Tested for the calcium antagonistic activity on K+-depolarized guinea pig aortic strips at 10e-4 M.; format: functional; settings: Aorta; procedure, shortened: as §2
# Cavia porcellus [10] = organism: Cavia porcellus; assay: Tested for the negative chronotropic activity on isolated guinea pig spontaneously beating right atrium at 5*10e-5 M.; format: functional, Cardiac atrium; procedure, shortened: as §4
# Cavia porcellus [11] = organism: Cavia porcellus; assay: Tested for the negative inotropic activity on isolated guinea pig left atrium at 10e-4 M; format: functional, Cardiac atrium; procedure, shortened: as §3
# [12] = target: T1, Voltage-gated L-type calcium channel; assay: Calcium antagonistic activity by measuring [3H]nitrendipine displacement at L-type [Ca2+] channel in rat cortex homogenate; format: functional, tissue-based; procedure, shortened: as §1
# Cavia porcellus [13] = organism: Cavia porcellus; assay: The compound was tested for the negative chronotropic activity on isolated guinea pig spontaneously beating right atrium at 10e-5 M.; format: functional, Cardiac atrium; procedure, shortened: as §4
# [14] = target: T2, Voltage-dependent L-type calcium channel subunit alpha-1C; assay: The compound was tested for calcium antagonistic activity by measuring [3H]nitrendipine displacement from rat heart L-type calcium channels; Not active; format: functional; procedure, shortened: as §5
# Cavia porcellus [15] = organism: Cavia porcellus; assay: The compound was tested for the calcium antagonistic activity on K+-depolarized guinea pig aortic strips; format: functional; settings: Aorta; procedure, shortened: as §2
# Cavia porcellus [16] = organism: Cavia porcellus; assay: Tested for the negative inotropic activity on isolated guinea pig left atrium at 10e-5 M; format: functional, Cardiac atrium; procedure, shortened: as §3
# Cavia porcellus [17] = organism: Cavia porcellus; assay: Inotropic negative potency on stimulated guinea pig left atrium.; format: functional; settings: Cardiac atrium, read-out: ED50 (the source's name); procedure, shortened: as §3
# Cavia porcellus [18] = organism: Cavia porcellus; assay: Inotropic negative potency on stimulated guinea pig left atrium.(value in parentheses indicate 95% confidence limit*10e-6).; format: functional; settings: Cardiac atrium, read-out: ED50 (the source's name); procedure, shortened: as §3
# Cavia porcellus [19] = organism: Cavia porcellus; assay: The compound was tested for the negative inotropic activity on isolated guinea pig left atrium at 5*10e-6 M; format: functional, Cardiac atrium; procedure, shortened: as §3
# Cavia porcellus [20] = organism: Cavia porcellus; assay: Inotropic negative potency on spontaneously beating right atrium of guinea pig, activity is expressed as […] values; format: functional, Cardiac atrium; procedure, shortened: as §4
# Cavia porcellus [21] = organism: Cavia porcellus; assay: The compound was tested for the calcium antagonistic activity on K+-depolarized guinea pig aortic strips at 10e-4 M.; format: functional; settings: Aorta; procedure, shortened: as §2
# Cavia porcellus [22] = organism: Cavia porcellus; assay: Inotropic negative potency on spontaneously beating right atrium of guinea pig.(value in parentheses indicate 95% confidence limit*10e-6).; format: functional, Cardiac atrium; procedure, shortened: as §4
Compound,IC50 [2] [nM],EC50 (Cavia porcellus [4]) [nM],Ki [12] [nM],inhibition at 100 µM (Cavia porcellus [9]) [%],Decrease (Cavia porcellus [10]) [%],further results
COc1ccc(C2(c3ccc(OC)cc3)Sc3ccccc3-n3c(CN(C)C)ccc32)cc1,2160,730,809,12,48,Decrease (Cavia porcellus [11]): 78%
COc1ccc(C2Sc3ccccc3-n3cccc32)cc1 (stereo unspecified),> 5000,–,–,–,–,–
COc1ccc(C2(c3ccc(OC)cc3)Sc3ccccc3-n3cccc32)cc1,> 5000,–,–,–,–,–
COc1ccc(C2Oc3ccccc3-n3c(CN(C)C)ccc32)cc1 (stereo unspecified),4670,920,1750,24,–,Decrease (Cavia porcellus [13]): 22%; Decrease (Cavia porcellus [11]): 69%; Ki [14]: Not Active
COc1ccc([C@H]2Sc3ccccc3N3C(=O)CC[C@H]23)cc1,4.4,1200,2,32,39,Decrease (Cavia porcellus [11]): 60%; Ki [8]: 35 nM
COc1ccc(C2(c3ccc(OC)cc3)Sc3ccc(C(F)(F)F)cc3-n3cccc32)cc1,> 5000,–,–,–,–,–
O=C1CC[C@@H]2[C@@H](c3ccccc3)Sc3ccccc3N12,0.78,230,0.29,37,20,IC50 (Cavia porcellus [15]): 20000 nM; Decrease (Cavia porcellus [16]): 66%
CN(C)Cc1ccc2n1-c1cccc(Cl)c1SC2(c1ccccc1)c1ccccc1,82,–,31,–,–,Ki [8]: 26 nM
FC(F)(F)c1ccc2c(c1)-n1cccc1C(c1ccccc1)(c1ccccc1)S2,2060,–,772,–,–,–
CN(C)Cc1ccc2n1-c1ccccc1SC2(c1ccccc1)c1ccccc1,–,–,–,3.4,10,EC50 (Cavia porcellus [17]): 890 nM; Decrease (Cavia porcellus [16]): 56%
CN(C)Cc1ccc2n1-c1cc(C(F)(F)F)ccc1SC2(c1ccccc1)c1ccccc1,107,–,40.1,–,–,–
Clc1ccc2c(c1)-n1cccc1C(c1ccccc1)(c1ccccc1)S2,4350,–,1630,–,–,–
c1ccc(C2(c3ccccc3)Sc3ccccc3-n3cccc32)cc1,465,–,178,–,–,–
CC(=O)OC1(c2ccccc2)Sc2ccccc2-n2cccc21 (stereo unspecified),4700,–,1830,36,33,EC50 (Cavia porcellus [18]): 380 nM; Decrease (Cavia porcellus [7]): 86%
CN(C)Cc1ccc2n1-c1ccccc1SC2c1ccccc1 (stereo unspecified),–,1500,–,42,76,ED30 (Cavia porcellus [20]): 510 nM; Decrease (Cavia porcellus [11]): 79%
Clc1cccc2c1SC(c1ccccc1)(c1ccccc1)c1cccn1-2,320,–,120,–,–,–
COc1ccc(C2(OC(C)=O)Sc3ccccc3-n3cccc32)cc1 (stereo unspecified),30,–,11,11,70,EC50 (Cavia porcellus [18]): 240 nM; ED30 (Cavia porcellus [22]): 2300 nM; Decrease (Cavia porcellus [16]): 71%
CC(=O)OC1(c2ccccc2)Sc2ccc(C(F)(F)F)cc2-n2cccc21 (stereo unspecified),65,–,24,–,–,–
COc1ccc([C@@H]2Sc3ccccc3N(CCN(C)C)C(=O)[C@@H]2OC(C)=O)cc1 [DILTIAZEM],–,790,–,88,94,ED30 (Cavia porcellus [6]): 70 nM; Decrease (Cavia porcellus [16]): 78%

# Continued, in another order:
IC50 [2] [nM],EC50 (Cavia porcellus [4]) [nM],Ki [12] [nM],Compound,inhibition at 100 µM (Cavia porcellus [9]) [%],Decrease (Cavia porcellus [10]) [%],further results
12,–,–,CCC(C)NCc1ccc2n1-c1ccccc1SC2c1ccc(OC)cc1 (stereo unspecified),–,–,Ki [1]: 4.4 nM
15,600,–,CCC(C)NCc1ccc2n1-c1ccccc1SC2c1ccc(OC)cc1OC (stereo unspecified),–,–,Inhibition (Cavia porcellus [3]): 18%; Decrease (Cavia porcellus [5]): 67%; ED30 (Cavia porcellus [6]): 420 nM; Decrease (Cavia porcellus [7]): 85%; Ki [1]: 5.5 nM; Ki [8]: 640 nM
> 5000,–,–,COc1ccc(C2Sc3ccccc3-n3c(CNc4ccc(F)cc4)ccc32)cc1 (stereo unspecified),–,–,–
–,560,–,COc1ccc(C2Sc3ccccc3-n3c(CNCCc4ccc(OC)c(OC)c4)ccc32)c(OC)c1 (stereo unspecified),–,10,Inhibition (Cavia porcellus [3]): 9%; Decrease (Cavia porcellus [7]): 83%
–,840,–,COc1ccc(C2Sc3ccccc3-n3c(CN(C)CCc4ccc(OC)c(OC)c4)ccc32)cc1 (stereo unspecified),4,32,Decrease (Cavia porcellus [11]): 86%; Ki [8]: 8.3 nM
> 5000,–,–,COc1ccc(C2Sc3ccccc3-n3c(CN4CCOCC4)ccc32)cc1 (stereo unspecified),–,–,–
–,450,–,COc1ccc(C2Sc3ccccc3-n3c(CNCCc4ccc(OC)c(OC)c4)ccc32)cc1 (stereo unspecified),–,14,Inhibition (Cavia porcellus [3]): 16%; Decrease (Cavia porcellus [11]): 82%
–,150,–,COc1ccc(C2Sc3ccccc3-n3c(CN(C)C)ccc32)c(OC)c1 (stereo unspecified),–,–,Inhibition (Cavia porcellus [3]): 5%; Decrease (Cavia porcellus [5]): 20%; Decrease (Cavia porcellus [19]): 68%; Ki [8]: 160 nM
–,810,–,COc1ccc(C2Sc3ccccc3-n3c(CN(C)C)ccc32)cc1 (stereo unspecified),–,–,Decrease (Cavia porcellus [5]): 30%; Decrease (Cavia porcellus [16]): 75%; Ki [8]: 53 nM; inhibition at 100 µM (Cavia porcellus [21]): 10%
1600,860,–,COc1ccc(C2Sc3ccccc3-n3c(CN(C)CCc4ccc(OC)c(OC)c4)ccc32)c(OC)c1 (stereo unspecified),–,18,Inhibition (Cavia porcellus [3]): 10%; Decrease (Cavia porcellus [7]): 62%; Ki [1]: 740 nM
198,–,–,COc1ccc(CCN(C)Cc2ccc3n2-c2ccccc2SC3c2ccccc2)cc1OC (stereo unspecified),–,–,Ki [1]: 74 nM
> 5000,–,–,COc1ccc(C2Sc3ccccc3-n3c(CNc4ccc(F)cc4)ccc32)c(OC)c1 (stereo unspecified),–,–,–
